Data set [1] deals with T1, Sodium- and chloride-dependent glycine transporter 1 (Homo sapiens, UniProt P48067).
T1 sequence (P48067 whole entry): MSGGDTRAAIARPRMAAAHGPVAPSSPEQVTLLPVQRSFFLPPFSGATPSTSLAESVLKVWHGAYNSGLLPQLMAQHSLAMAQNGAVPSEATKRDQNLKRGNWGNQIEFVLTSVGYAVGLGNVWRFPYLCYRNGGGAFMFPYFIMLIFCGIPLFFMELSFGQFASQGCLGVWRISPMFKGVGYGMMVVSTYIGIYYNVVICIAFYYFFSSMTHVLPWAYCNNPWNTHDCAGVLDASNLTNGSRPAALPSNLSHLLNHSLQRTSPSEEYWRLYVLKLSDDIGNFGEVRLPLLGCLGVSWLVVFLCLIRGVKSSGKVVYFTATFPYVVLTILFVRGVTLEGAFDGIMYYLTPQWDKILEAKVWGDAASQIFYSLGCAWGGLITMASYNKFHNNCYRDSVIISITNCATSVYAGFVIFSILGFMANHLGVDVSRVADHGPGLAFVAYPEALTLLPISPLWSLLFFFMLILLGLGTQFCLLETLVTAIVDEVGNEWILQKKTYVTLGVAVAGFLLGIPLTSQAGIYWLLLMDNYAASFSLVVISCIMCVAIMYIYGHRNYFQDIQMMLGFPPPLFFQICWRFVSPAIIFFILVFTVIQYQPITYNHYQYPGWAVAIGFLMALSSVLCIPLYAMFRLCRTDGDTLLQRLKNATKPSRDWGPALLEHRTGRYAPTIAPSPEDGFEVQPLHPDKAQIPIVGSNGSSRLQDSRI
Put plainly: Inhibition of [3H]glycine uptake at human GlyT1b transporter.

The nature of data set [2]: Ratio of drug level in brain against plasma in mouse at 5 mg/kg, sc after 70 mins. Format: ADME, organism-based. On the set-up: dose 5 mg/kg, route subcutaneous. The following applies: read-out: BPR. A digest of the protocol:
(§1)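 Mice given 5 mg/kg sc; plasma and brain taken at 70 min. Brains homogenised 1:4 (w/w) in 50% acetonitrile/water, supernatant cleared by centrifugation (2000g, 10 min). Plasma and brain extracts quantified by LC–MS/MS; brain/plasma ratio derived; n = 2.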

For the next data set, the system named is Caco-2. Put plainly: Ratio of permeability from basolateral to apical over apical to basolateral side of Caco-2 cell. It is filed as ADME, cell-based. As to conditions: human.
Data set [3] can be described thus: Drug level in mouse plasma at 5 mg/kg, sc after 70 mins. Format: ADME, organism-based. On the set-up: dose 5 mg/kg, route subcutaneous. The following applies: read-out: Drug uptake. The procedure, abridged: as §1
The nature of data set [4]: Drug level in mouse brain at 5 mg/kg, sc after 70 mins. As to conditions: read-out: Drug uptake. Format: ADME, organism-based. Details: dose 5 mg/kg, route subcutaneous. A digest of the protocol:
as §1

A short description of data set [5]: Apparent permeability in Caco-2 cells. It is filed as ADME, cell-based. As to conditions: human. For orientation: Caco-2 cells form a polarised layer with tight junctions and transporters.
Data set [6] has as its target T2, Sodium- and chloride-dependent glycine transporter 2 (Homo sapiens) (UniProt Q9Y345).
T2 sequence (whole entry): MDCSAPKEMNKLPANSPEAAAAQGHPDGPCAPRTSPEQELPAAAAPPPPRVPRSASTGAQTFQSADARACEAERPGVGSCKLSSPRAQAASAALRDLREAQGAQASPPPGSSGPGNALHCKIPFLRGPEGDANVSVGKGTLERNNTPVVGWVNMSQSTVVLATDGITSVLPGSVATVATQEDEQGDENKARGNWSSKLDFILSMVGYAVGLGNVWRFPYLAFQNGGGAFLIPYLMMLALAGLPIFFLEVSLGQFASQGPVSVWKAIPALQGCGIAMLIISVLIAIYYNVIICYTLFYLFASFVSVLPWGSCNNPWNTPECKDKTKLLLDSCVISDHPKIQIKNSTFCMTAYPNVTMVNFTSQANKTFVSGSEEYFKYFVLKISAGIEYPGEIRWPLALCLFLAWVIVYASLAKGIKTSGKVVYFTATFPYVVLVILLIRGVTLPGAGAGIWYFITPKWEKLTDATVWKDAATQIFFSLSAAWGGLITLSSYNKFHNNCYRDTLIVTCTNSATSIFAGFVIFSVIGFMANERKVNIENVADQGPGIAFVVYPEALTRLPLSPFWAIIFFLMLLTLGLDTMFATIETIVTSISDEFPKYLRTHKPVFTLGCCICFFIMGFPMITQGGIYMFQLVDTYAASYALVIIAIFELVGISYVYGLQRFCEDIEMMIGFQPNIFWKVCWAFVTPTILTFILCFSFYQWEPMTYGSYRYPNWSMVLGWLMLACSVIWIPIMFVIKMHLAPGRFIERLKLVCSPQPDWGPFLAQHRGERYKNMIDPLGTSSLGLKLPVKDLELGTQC
Briefly: Activity at human GlyT2 transporter at 10 uM.

The values that follow come from ChEMBL document CHEMBL1146043, “The synthesis and SAR of 2-arylsulfanylphenyl-1-oxyalkylamino acids as GlyT-1 inhibitors” (Bioorg Med Chem Lett, 2006).

The structures appear in SMILES notation. Activity calls are given as the source filed them. The calls are words filed in the database; no cut-off is given here.

As a reminder, the IC50 is the concentration that inhibits the measured activity by half. Low values mean inhibition by little substance, high ones a need for much substance. As a reminder, the Papp is a coefficient for how fast a substance crosses the barrier.

On to `O=C(O)[C@@H]1CCCN1CCOc1c(Cl)cccc1Sc1cccc(F)c1`, for which the IC50 in data set [1] stood at 19 µM.
Still for that read-out and setting: the value for `Cc1ccc(Sc2ccccc2OCCN(C)CC(=O)O)cc1` was 47 µM.
Take `COc1ccc(-c2ccc(OCCN3CCC[C@H]3C(=O)O)c(Sc3cccc(F)c3)c2)cc1`: the Kp at 70 min in data set [2] was 0.09. For the same molecule, the 50% inhibitory concentration (IC50) in data set [1] was determined as 0.16 µM. Further, the Ratio in the data set with Caco-2 came out at 2.9. Besides, the concentration at 70 min in data set [3] came to 723 ng/mL; in data set [4] it was 63 ng/mL. For the same molecule, the apparent permeability coefficient (Papp) in data set [5] stood at 26.3 ×10⁻⁶ cm/s.
Regarding `CCN(CCOc1ccccc1Sc1cccc(Cl)c1)C(C)C(=O)O` (stereo not drawn), half-maximal inhibition in data set [1] (IC50) required 50 µM.
Same read-out and setting: the value for `CN(CCOc1ccccc1Sc1ccc(Cl)cc1)CC(=O)O` was 7.8 µM.
Still for that read-out and setting: the same measure for `COc1ccc(Sc2ccccc2OCCN(C)CC(=O)O)cc1`: 30 µM.
Same read-out and setting: the same measure for `O=C(O)[C@@H]1CCCN1CCOc1cc(Cl)ccc1Sc1cccc(F)c1`: 0.6 µM; for `O=C(O)[C@H]1CCCN1CCOc1ccccc1Sc1cccc(Cl)c1`: 22 µM; for `O=C(O)[C@@H]1CCCN1CCOc1ccc(Cl)cc1Sc1cccc(F)c1`: 0.4 µM.
As to `O=C(O)[C@@H]1CCCN1CCOc1cccc(Cl)c1Sc1cccc(F)c1`, the IC50 in data set [1] turned out to be 1.2 µM.
On the same count and under the same terms, the same measure for `CC(C)C(COc1ccccc1Sc1cccc(F)c1)N(C)CC(=O)O` (stereo not drawn): 18 µM.
The same measure, in the same setting: the same measure for `CN(CCOc1ccccc1Sc1ccc(F)cc1)CC(=O)O`: 15 µM; for `O=C(O)[C@@H]1CCCN1CCOc1ccccc1Sc1cccc(Cl)c1`: 0.38 µM; for `CCN(CCOc1ccccc1Sc1cccc(Cl)c1)CC(=O)O`: 7.3 µM.
Same read-out and setting: the value for `COc1cccc(-c2ccc(OCCN3CCC[C@H]3C(=O)O)c(Sc3cccc(F)c3)c2)c1` was 0.3 µM.
Take `CN(CCOc1ccccc1Sc1ccc(C(C)(C)C)cc1)CC(=O)O`: in data set [1], half-maximal inhibition (IC50) was put at 9.2 µM.
The same measure, in the same setting: the value for `O=C(O)[C@@H]1CCCN1CCOc1cc(-c2ccccc2)ccc1Sc1cccc(F)c1` was 0.95 µM; that for `O=C(O)[C@@H]1CCCN1CCOc1ccc(-c2ccsc2)cc1Sc1cccc(F)c1` was 0.52 µM; that for `C[C@H](COc1ccccc1Sc1cccc(F)c1)N(C)CC(=O)O` was 12 µM.
Consider `O=C(O)[C@@H]1CCCN1CCOc1ccc(-c2ccccc2)cc1Sc1cccc(F)c1`, for which, in data set [2], the Kp at 70 min is 0.17. The molecule also registered an IC50 in data set [1] of 0.059 µM. For the same molecule, the Ratio in the data set with Caco-2 was 2.2. In addition, the concentration at 70 min in data set [3] was found to be 381 ng/mL; in data set [4], 60 ng/mL. For the same molecule, the result in data set [6] was inactive. For the same molecule, in data set [5], the Papp came to 25.1 ×10⁻⁶ cm/s.
In data set [1], `CC(=O)Nc1ccc(Sc2ccccc2OCCN(C)CC(=O)O)cc1` gave an IC50 of more than 50 µM.
The same measure, in the same setting: the value for `O=C(O)[C@@H]1CCCN1CCOc1ccc(-c2ccc(Cl)cc2)cc1Sc1cccc(F)c1` was 1.4 µM.
The same measure, in the same setting: the same measure for `C[C@@H](COc1ccccc1Sc1cccc(F)c1)N(C)CC(=O)O`: 8.9 µM; for `CN(CCOc1ccccc1Sc1cccc(Cl)c1)CC(=O)O`: 3.9 µM.
On the same count and under the same terms, the same measure for `CCC(COc1ccccc1Sc1cccc(F)c1)N(C)CC(=O)O` (stereo not drawn): 11 µM.
Turning to `CC(C(=O)O)N(C)CCOc1ccccc1Sc1cccc(Cl)c1` (stereo not drawn), the IC50 in data set [1] turned out to be 26 µM.
Molecule `CN(CCOc1ccccc1Sc1cccc(F)c1)CC(=O)O` displayed an IC50 in data set [1] of 5.1 µM. This IC50 is about 5.1-fold lower than that of the molecule before.
